{
  "source": "ChEMBL document CHEMBL1152403",
  "about": "“Synthesis and evaluation of new endomorphin analogues modified at the Pro(2) residue” (Bioorg Med Chem Lett, 2009)",
  "note": "Where a SMILES comes first, the peptide text is derived from it. [ ]: non-standard residue; d: D form. Dha = C=C(N)C(=O)O",
  "data": [
    {"biological_target": "Mu-type opioid receptor (Rattus norvegicus, UniProt P33535)", "sequence (P33535 whole entry)": "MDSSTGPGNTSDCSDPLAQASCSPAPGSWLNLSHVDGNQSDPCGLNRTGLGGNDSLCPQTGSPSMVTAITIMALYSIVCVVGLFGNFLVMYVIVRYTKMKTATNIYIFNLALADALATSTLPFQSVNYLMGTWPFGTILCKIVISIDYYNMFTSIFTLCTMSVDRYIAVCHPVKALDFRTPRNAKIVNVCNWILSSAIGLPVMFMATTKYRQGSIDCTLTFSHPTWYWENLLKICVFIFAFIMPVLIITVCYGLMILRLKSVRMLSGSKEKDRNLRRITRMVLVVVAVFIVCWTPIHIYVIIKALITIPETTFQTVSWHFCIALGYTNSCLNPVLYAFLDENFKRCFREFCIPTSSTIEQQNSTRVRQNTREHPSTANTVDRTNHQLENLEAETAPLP", "assay": "Displacement of [3H]DAMGO from mu opioid receptor in rat brain membrane by liquid scintillation counting", "assay_type": "cell membranes", "units": {"Ki": "nM"}, "values": [
      {"molecule": "NC(=O)[C@H](Cc1ccccc1)NC(=O)[C@H](Cc1c[nH]c2ccccc12)NC(=O)[C@@H]1CCN1C(=O)[C@@H](N)Cc1ccc(O)cc1", "Ki": 2.3},
      {"molecule": "NC(=O)[C@H](Cc1ccccc1)NC(=O)[C@H](Cc1ccccc1)NC(=O)C1CN(C(=O)[C@@H](N)Cc2ccc(O)cc2)C1", "Ki": 210},
      {"molecule": "NC(=O)[C@H](Cc1ccccc1)NC(=O)[C@H](Cc1ccccc1)NC(=O)[C@@H]1CCN1C(=O)[C@@H](N)Cc1ccc(O)cc1", "Ki": 5.6},
      {"molecule": "NC(=O)[C@H](Cc1ccccc1)NC(=O)[C@H](Cc1c[nH]c2ccccc12)NC(=O)C1CN(C(=O)[C@@H](N)Cc2ccc(O)cc2)C1", "Ki": 34},
      {"molecule": "NC(=O)[C@H](Cc1ccccc1)NC(=O)[C@H](Cc1ccccc1)NC(=O)[C@@H]1C=CCN1C(=O)[C@@H](N)Cc1ccc(O)cc1", "Ki": 6.5},
      {"molecule": "C=C(NC(=O)[C@@H](N)Cc1ccc(O)cc1)C(=O)N[C@@H](Cc1ccccc1)C(=O)N[C@@H](Cc1ccccc1)C(N)=O", "note": "(H-Y[Dha]FF-NH2)", "Ki": 34}
    ]},
    {"biological_target": "Delta-type opioid receptor (Mus musculus, UniProt P32300)", "sequence (P32300 whole entry)": "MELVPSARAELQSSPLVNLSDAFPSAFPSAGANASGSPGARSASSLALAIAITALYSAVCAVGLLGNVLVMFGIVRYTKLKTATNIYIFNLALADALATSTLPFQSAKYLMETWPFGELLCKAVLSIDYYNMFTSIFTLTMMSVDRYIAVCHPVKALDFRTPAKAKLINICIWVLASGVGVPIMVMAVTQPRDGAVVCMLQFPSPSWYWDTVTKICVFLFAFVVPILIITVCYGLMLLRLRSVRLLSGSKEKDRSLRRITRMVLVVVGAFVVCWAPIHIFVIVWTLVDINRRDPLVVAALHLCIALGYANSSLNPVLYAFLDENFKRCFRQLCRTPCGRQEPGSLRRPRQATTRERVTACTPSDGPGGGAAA", "assay": "Agonist activity at delta opioid receptor in mouse vas deference assessed as inhibition of electrically-stimulated contraction", "assay_type": "functional", "summary_of_the_method": "(§1)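 Isolated-tissue bioassay of inhibition of electrically evoked contraction (MVD for δ, GPI/LMMP for μ). IC50 is the mean of at least four experiments. IC50, relative potency and standard errors were obtained by fitting the data to the Hill equation by computerized non-linear least squares.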", "units": {"IC50": "nM"}, "values": [
      {"molecule": "NC(=O)[C@H](Cc1ccccc1)NC(=O)[C@H](Cc1ccccc1)NC(=O)[C@@H]1C=CCN1C(=O)[C@@H](N)Cc1ccc(O)cc1", "IC50": 70000}
    ]},
    {"species_on_record": "Rattus norvegicus", "assay": "Selectivity ratio of Ki for delta opioid receptor in rat brain membrane to Ki for mu opioid receptor in rat brain membrane", "assay_type": "cell membranes", "values": [
      {"molecule": "NC(=O)[C@H](Cc1ccccc1)NC(=O)[C@H](Cc1c[nH]c2ccccc12)NC(=O)[C@@H]1CCN1C(=O)[C@@H](N)Cc1ccc(O)cc1", "Ratio Ki": 1500},
      {"molecule": "NC(=O)[C@H](Cc1ccccc1)NC(=O)[C@H](Cc1ccccc1)NC(=O)C1CN(C(=O)[C@@H](N)Cc2ccc(O)cc2)C1", "Ratio Ki": 32},
      {"molecule": "NC(=O)[C@H](Cc1ccccc1)NC(=O)[C@H](Cc1ccccc1)NC(=O)[C@@H]1CCN1C(=O)[C@@H](N)Cc1ccc(O)cc1", "Ratio Ki": 920},
      {"molecule": "NC(=O)[C@H](Cc1ccccc1)NC(=O)[C@H](Cc1c[nH]c2ccccc12)NC(=O)C1CN(C(=O)[C@@H](N)Cc2ccc(O)cc2)C1", "Ratio Ki": 1.2},
      {"molecule": "C=C(NC(=O)[C@@H](N)Cc1ccc(O)cc1)C(=O)N[C@@H](Cc1ccccc1)C(=O)N[C@@H](Cc1ccccc1)C(N)=O", "note": "(H-Y[Dha]FF-NH2)", "Ratio Ki": 21}
    ]},
    {"biological_target": "Delta-type opioid receptor (Mus musculus) (UniProt P32300)", "sequence (P32300 whole entry)": "as above", "assay": "Agonist activity at delta opioid receptor in mouse vas deference assessed as inhibition of electrically-stimulated contraction at 1 uM", "assay_type": "functional", "units": {"inhibition": "%"}, "values": [
      {"molecule": "NC(=O)[C@H](Cc1ccccc1)NC(=O)[C@H](Cc1ccccc1)NC(=O)C1CN(C(=O)[C@@H](N)Cc2ccc(O)cc2)C1", "inhibition": 13}
    ]},
    {"biological_target": "Delta-type opioid receptor (Rattus norvegicus, UniProt P33533)", "sequence (P33533 whole entry)": "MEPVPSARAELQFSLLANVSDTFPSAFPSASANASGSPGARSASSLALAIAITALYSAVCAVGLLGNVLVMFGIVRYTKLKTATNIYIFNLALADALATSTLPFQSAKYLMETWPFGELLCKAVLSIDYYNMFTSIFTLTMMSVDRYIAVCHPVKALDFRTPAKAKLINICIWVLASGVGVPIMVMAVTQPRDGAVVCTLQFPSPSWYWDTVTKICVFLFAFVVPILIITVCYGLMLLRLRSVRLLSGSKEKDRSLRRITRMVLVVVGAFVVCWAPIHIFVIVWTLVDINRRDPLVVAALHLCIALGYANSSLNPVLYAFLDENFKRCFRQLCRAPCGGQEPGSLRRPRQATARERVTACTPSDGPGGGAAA", "assay": "Displacement of [3H][…] from delta opioid receptor in rat brain membrane by liquid scintillation counting", "assay_type": "cell membranes", "units": {"Ki": "nM"}, "values": [
      {"molecule": "NC(=O)[C@H](Cc1ccccc1)NC(=O)[C@H](Cc1c[nH]c2ccccc12)NC(=O)[C@@H]1CCN1C(=O)[C@@H](N)Cc1ccc(O)cc1", "Ki": 3500},
      {"molecule": "NC(=O)[C@H](Cc1ccccc1)NC(=O)[C@H](Cc1ccccc1)NC(=O)C1CN(C(=O)[C@@H](N)Cc2ccc(O)cc2)C1", "Ki": 6900},
      {"molecule": "NC(=O)[C@H](Cc1ccccc1)NC(=O)[C@H](Cc1ccccc1)NC(=O)[C@@H]1CCN1C(=O)[C@@H](N)Cc1ccc(O)cc1", "Ki": 5100},
      {"molecule": "NC(=O)[C@H](Cc1ccccc1)NC(=O)[C@H](Cc1c[nH]c2ccccc12)NC(=O)C1CN(C(=O)[C@@H](N)Cc2ccc(O)cc2)C1", "Ki": 40},
      {"molecule": "C=C(NC(=O)[C@@H](N)Cc1ccc(O)cc1)C(=O)N[C@@H](Cc1ccccc1)C(=O)N[C@@H](Cc1ccccc1)C(N)=O", "note": "(H-Y[Dha]FF-NH2)", "Ki": 710}
    ]},
    {"biological_target": "Mu-type opioid receptor (Cavia porcellus, UniProt P97266)", "sequence (P97266 whole entry)": "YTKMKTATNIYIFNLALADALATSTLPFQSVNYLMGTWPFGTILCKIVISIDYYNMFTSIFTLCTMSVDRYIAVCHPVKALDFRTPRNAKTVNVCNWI", "assay": "Agonist activity at mu opioid receptor in guinea pig ileum assessed as inhibition of electrically-stimulated contraction", "assay_type": "functional, tissue-based", "summary_of_the_method": "as §1", "units": {"IC50": "nM"}, "values": [
      {"molecule": "NC(=O)[C@H](Cc1ccccc1)NC(=O)[C@H](Cc1ccccc1)NC(=O)[C@@H]1C=CCN1C(=O)[C@@H](N)Cc1ccc(O)cc1", "IC50": 14000}
    ]}
  ]
}
